# Hits are enriched below; roughly 2.9% of the tested compounds scored in any of these assays.
# C2C12 statin – suppressors of statin myotoxicity in C2C12 myotubes, primary screen, cell-based, single point, plate reader | C2C12 myotubes + simvastatin, ATP luminescence, 48 h; scaled: DMSO 0, geranylgeraniol control 100 | rescue of ATP level, % at 7.49 µM | actives 0.78% (n = 330,000) | AID 602340, 2012;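 active means mean ATP rescue above about 67%, or every replicate alone reaching that limit, limit read from the data, passing the limit was not always enough; inconclusive means no clear call, values can overlap the other calls; inactive means mean under the limit and some replicate under it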;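 further: myotubes were challenged with 10 µM simvastatin during compound exposure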
# S100A4 MyoIIA – inhibitors of S100A4-myosin IIA peptide binding, primary screen, biochemical, fluorescence polarization, TAMRA-MyoIIA peptide. Protein S100-A4 (Homo sapiens), P26447. inhibition, % at 10.7 µM. actives 0.14% (n = 360,000). AID 652163, 2013;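 active means mean inhibition of at least 70% across replicates, with every replicate also reaching that level; inconclusive means mean inhibition reaches 70% but some replicates fall short; inactive means mean inhibition below 70%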
# Target sequence (P26447 whole entry, looked up): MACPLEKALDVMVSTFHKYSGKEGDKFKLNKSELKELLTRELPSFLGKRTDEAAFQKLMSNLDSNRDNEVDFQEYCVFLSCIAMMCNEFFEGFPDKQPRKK
#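 System – human S100A4 monomer protein, biochemical binding assay · Buffer or medium – Calcium-containing HEPES buffer, pH 7.2 · Timing – 5 min between mix addition and reading · Also added – TAMRA-labelled myosin IIA heavy-chain peptide probe, 5 nM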
# PGC1a acetyl inh – inhibitors of PGC1a acetylation signal, primary screen, cell-based, U2OS, AlphaScreen, inhibitor mode; AlphaScreen anti-acetyl-lysine; with virally co-expressed GCN5 acetyltransferase; inhibition, % at 15.6 µM; actives 0.17% (n = 350,000);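 active means every replicate shows inhibition of at least 40%; inconclusive means mean inhibition at least 40% but some replicate below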;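 further: 0% = neutral control wells and 100% = positive control wells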
# DENV2 CPE – inhibitors of DENV2 cytopathic effect, primary screen, cell-based, plate reader, single concentration; DENV2-infected cells, cytopathic effect rescue; CPE inhibition, % at 9.99 µM; actives 1.7% (n = 350,000); AID 651640, 2012; in the data active means CPE inhibition above about 20%, passing the limit was not always enough; inconclusive means no clear call, values can overlap the other calls; tested in BHK-21 cells;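 further: 0% = median of neutral control wells and 100% = median of positive control wells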
# SIRT5 inh – SIRT5 desuccinylase inhibitors, primary screen, biochemical, fluorescence imaging, single point, set 5. Purified SirT5, succinyl-peptide AMC, trypsin-coupled fluorescence. inhibition, % at 15 µM. actives 1.1% (n = 330,000). AID 652115, 2013; in the data active means inhibition above about 15%; inconclusive means no clear call, values can overlap the other calls
# Target sequence (Q9NXA8 whole entry, looked up): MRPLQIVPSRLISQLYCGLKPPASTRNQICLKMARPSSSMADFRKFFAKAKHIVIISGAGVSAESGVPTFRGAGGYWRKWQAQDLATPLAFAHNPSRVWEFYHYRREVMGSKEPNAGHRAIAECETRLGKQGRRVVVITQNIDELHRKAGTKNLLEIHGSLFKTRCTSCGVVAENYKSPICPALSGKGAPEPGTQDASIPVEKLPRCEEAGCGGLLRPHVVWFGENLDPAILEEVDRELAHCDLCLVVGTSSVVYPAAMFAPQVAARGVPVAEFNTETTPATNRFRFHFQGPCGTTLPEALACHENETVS
# * hit, by the source's call; ? = inconclusive; · = no result shown.
SMILES,C2C12 statin,S100A4 MyoIIA,PGC1a acetyl inh,DENV2 CPE,SIRT5 inh
CN(C)N1C(=O)CC(C)(c2ccc([N+](=O)[O-])cc2)C1=O (stereo unspecified),114*,-3,-18,-13,-3
O=C(COc1ccc(Cl)cc1)Nc1nnc(S(=O)(=O)N2CCCCCC2)s1,77*,-3,-1,-9,-4
O=C(C[C@@H]1CC[C@H]2[C@@H](COC[C@H](O)CN2C(=O)c2ccc3c(c2)OCO3)O1)NCCN1CCCCC1,32,-14,10,0,-2
COCC(=O)N1CC2(C1)CN(C(=O)CN1CCOCC1)[C@H](CO)c1c2c2ccc(OC)cc2n1C,·,·,0,8,·
COc1ccc(Cl)cc1NC(=O)C(C)Sc1nncn1C (stereo unspecified),131*,·,4,·,·
Cc1noc(C)c1NC(=O)Nc1ccc2c(c1)C(=O)N([C@@H](C)CO)C[C@H](C)[C@@H](CN(C)S(=O)(=O)c1cn(C)cn1)OCCCC[C@@H](C)O2,·,12,1,1,1
C[C@@H]1CN([C@@H](C)CO)C(=O)Cc2cc(NS(C)(=O)=O)ccc2O[C@@H]1CN(C)C,-6,13,-1,-12,0
C[C@H]1CN([C@@H](C)CO)C(=O)c2cc(-c3cccc(C#N)c3)cnc2O[C@@H]1CN(C)Cc1cccnc1,-13,128*,5,4,0
CCCNC(=O)N1CC(=O)N2[C@H](CO)[C@@H](c3ccc(-c4ccc(F)cc4)cc3)[C@@H]2C1,·,-3,15,2,26*
NC(=O)[C@@H]1CC2(CC(c3cccc(NC(=O)COc4ccc(Cl)cc4)c3)=NO2)CN1C(=O)c1ccccc1 (stereo partly specified),5,6,-11,66*,5
Cc1noc(C)c1S(=O)(=O)Nc1cccc2c1O[C@H](CN(C)Cc1ccc(-c3ccccc3)cc1)[C@H](C)CN([C@@H](C)CO)C2=O,4,-15,-7,14,2
O=C(NC1Cc2ccccc2C1)[C@H]1N[C@H]2c3cccc(=O)n3C[C@H]2[C@@H]1CO,1,-11,·,?,-3
CN(C[C@H]1[C@H](c2ccccc2)[C@@H](CO)N1Cc1ccccn1)S(C)(=O)=O,-5,·,1,·,-4
CCC(=O)N1CCCCN2[C@H](CO)[C@H](c3ccc(-c4cccnc4)cc3)[C@H]2C1,1,5,-3,6,0
O=C(O)c1ccc(/C=C2/SC(=S)N(Cc3ccccc3)C2=O)cc1,4,-3,5,-5,-1
CO[C@@H](CN(C)CC1CCOCC1)[C@H](C)CN(C(=O)Nc1ccc(F)cc1)[C@H](C)CO,5,-2,4,-3,16*
C[C@@H]1CN([C@H](C)CO)C(=O)c2cc(NS(=O)(=O)c3ccccc3)ccc2O[C@@H]1CN(C)S(=O)(=O)c1ccc(F)cc1,36,·,-12,·,·
CC(C)(C)C1CCC(=NNc2nc3ccccc3[nH]2)CC1 (stereo unspecified),·,0,6,?,19*
C[C@H](CO)N1C[C@H](C)[C@H](CN(C)CC2CCCC2)Oc2ncc(-c3cccc(F)c3)cc2C1=O,·,-13,9,5,-2
CCN1[C@@H]2c3ccc(-c4ccc(F)cc4)c(=O)n3C[C@@H]2[C@@H](CO)[C@@H]1C(=O)N(C)C,-23,9,-6,-2,0
COC(=O)c1cccc(NC(=O)c2ccc3c(c2)C(=O)N(C(C)(C)C)C3=O)c1,0,0,-13,?,-4
CCOc1ccc(/C=C2\SC(=S)N(CCC(=O)Nc3ccc(C(=O)O)cc3)C2=O)cc1,-3,-2,8,10,7
C[C@H](CO)N1C[C@H](C)[C@@H](CN(C)C(=O)Nc2ccc(C(F)(F)F)cc2)OCCCC[C@H](C)Oc2ccc(NC(=O)C3CCCCC3)cc2C1=O,-2,-7,-4,87*,5
COc1ccccc1S(=O)(=O)N1CC[C@@H]2[C@H]1c1cc(-c3cccc(C#N)c3)ccc1N[C@@H]2CO,-77,·,-5,·,·
Cc1ccc(S(=O)(=O)Nc2ccc3c(c2)C(=O)N([C@@H](C)CO)C[C@H](C)[C@H](CN(C)C(=O)Nc2ccc4c(c2)OCO4)O3)cc1,19,·,-8,·,·
SMILES,C2C12 statin,S100A4 MyoIIA,PGC1a acetyl inh,DENV2 CPE,SIRT5 inh
COc1ccc(/C=C(/NC(=O)c2ccc(OC)c(OC)c2)C(=O)NCCc2c[nH]c3ccccc23)cc1,·,-2,3,20*,-3
Cc1ccccc1S(=O)(=O)N1CCCCN2[C@H](CO)[C@H](c3ccc(-c4ccccc4)cc3)[C@H]2C1,·,-3,-26,-3,17*
Cc1cccc(CN2C(=O)NC(c3ccccc3)(c3ccccc3)C2=O)c1,1,-4,·,2,·
CCOc1ccc(CCN2C(=O)C(=O)N([C@@H](Cc3ccccc3)CN3CCC[C@@H]3CN3C(=O)C(=O)NC[C@@H]3Cc3ccc(O)cc3)C[C@@H]2Cc2ccccc2)cc1,-3,-2,-18,-11,38*
O=C(C1CC1)N1CCC(C(O)(c2ccccc2)c2ccccc2)CC1,85*,·,-8,·,·
O=C1c2ccc(-c3ccc4c(c3)C(=O)N(CCCO)C4=O)cc2C(=O)N1CCCO,-2,1,70*,4,-9
N#C[C@@H]1[C@H](c2ccccc2C2=CCCC2)[C@@H](CO)N1C(=O)C1CC1,·,-2,5,-14,-1
O=C(CN1CCOCC1)N1CCCCN2[C@@H](CO)[C@@H](c3ccc(-c4ccccc4)cc3)[C@@H]2C1,7,8,-3,61*,-3
C[C@@H]1CN([C@H](C)CO)C(=O)Cc2cc(NC(=O)Nc3cccc4ccccc34)ccc2O[C@@H]1CN(C)C(=O)Nc1cccc2ccccc12,-5,-6,7,3,16*
CCc1ccc(S(=O)(=O)/N=C2\C=C(Nc3cccc(C(=O)O)c3)C(=O)c3ccccc32)cc1,-313,0,·,0,-3
CNC[C@@H]1Oc2ccc(NC(=O)C3CCCCC3)cc2C(=O)N([C@H](C)CO)C[C@@H]1C,1,2,-2,-2,·
CN(C)CCCNC(=O)C[C@H]1CC[C@@H]2[C@@H](COc3ccc(NC(=O)c4cccc(F)c4)cc3C(=O)N2C)O1,-10,11,2,42*,-1
CC1CCN(CCCCOc2ccc([N+](=O)[O-])cc2)CC1,·,-1,·,18,0
CO[C@@H](CN(C)C(=O)c1cnccn1)[C@H](C)CN([C@@H](C)CO)S(=O)(=O)c1ccc(F)cc1,1,-7,0,27*,1
CO[C@H]1CN(C)C(=O)c2ccc(NC(=O)c3ccccc3)cc2OC[C@H](C)N(C(=O)CN(C)C)C[C@H]1C,5,-11,-4,29*,2
CC(O)(C(=O)c1ccccc1)c1ccccc1 (stereo unspecified),0,1,3,10,·
Cc1ccccc1S(=O)(=O)N1CC[C@H]2[C@@H](CO)N(C)c3ccc(Br)cc3[C@H]21,8,·,6,143*,·
COc1ccc2c3c([nH]c2c1)[C@@H](CO)N(S(=O)(=O)c1ccc(C)cc1)CC31CN(Cc2ccccc2)C1,·,·,4,2,-3
O=C(O)c1cc2ccccc2c2c1C(=O)c1ccccc1-2,-6,-2,0,1,-2
Cc1noc(C)c1S(=O)(=O)N(C)C[C@H]1OCCCC[C@H](C)Oc2ccc(NS(C)(=O)=O)cc2C(=O)N([C@@H](C)CO)C[C@@H]1C,·,2,-8,-4,0

# Source: PubChem BioAssay
